According to publication PMC2865690 (ChemMedChem, 2009):

Legend:
[1] = tested on: mGluR5; assay: mGluR5 allosteric agonist activity, compound alone without glutamate; type: cell-based
In short: (§1)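 Calcium fluorescence recorded continuously on mGluR5. Test compound added alone at t = 4 s, then an EC20 concentration of glutamate added 140 s later. Agonism is read from the response to compound alone; potentiation from the response to EC20 glutamate. Full concentration-response curves, up to 30 μM, give EC50s.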

[2] = tested on: mGluR5; assay: Fold-shift assay of the glutamate concentration-response curve; type: cell-based; conditions: 1 μM compound; leftward shift
[3] = tested on: mGluR5; assay: mGluR5 potentiation; type: cell-based; conditions: read-out: Potentiator EC50; at an EC20 concentration of glutamate; average of at least three determinations
In short: as §1

[4] = cited from earlier work

Row | Compound | Allosteric agonist % Glu Max [1] | EC50 ([1]; read-out: Allosteric agonist EC50, absence of an EC20 of glutamate) | Fold shift of the glutamate CRC [2] | EC50 [3] | Solubility in most vehicles [4]
1 | O=C(c1ccc(F)cc1)N1CCC[C@H](c2nc(-c3ccc(F)cc3)no2)C1 [ADX-47273] | 65% | 9.5 µM | 9 fold | 0.168 ± 0.028 µM | 
2 | O=C(c1ccc(F)cc1)N1CCCC(c2nc(-c3ccc(F)cc3)no2)C1 (stereo not drawn) [16a] |  |  |  | 1.68 ± 3.62 µM | 
3 | N#Cc1cccc(C(=O)Nc2cc(-c3ccccc3)nn2-c2ccccc2)c1 [CDPPB] |  |  |  |  | poor solubility
